{"source": "paper PMC4818746", "about": "(Annals of Clinical and Translational Neurology, 2016)", "key": {"LRRK2-G2019S [1]": {"biological_target": "T1, LRRK2-G2019S (Homo sapiens, UniProt Q5S007, G2019S)", "T1 sequence (Q5S007 whole entry G2019S)": "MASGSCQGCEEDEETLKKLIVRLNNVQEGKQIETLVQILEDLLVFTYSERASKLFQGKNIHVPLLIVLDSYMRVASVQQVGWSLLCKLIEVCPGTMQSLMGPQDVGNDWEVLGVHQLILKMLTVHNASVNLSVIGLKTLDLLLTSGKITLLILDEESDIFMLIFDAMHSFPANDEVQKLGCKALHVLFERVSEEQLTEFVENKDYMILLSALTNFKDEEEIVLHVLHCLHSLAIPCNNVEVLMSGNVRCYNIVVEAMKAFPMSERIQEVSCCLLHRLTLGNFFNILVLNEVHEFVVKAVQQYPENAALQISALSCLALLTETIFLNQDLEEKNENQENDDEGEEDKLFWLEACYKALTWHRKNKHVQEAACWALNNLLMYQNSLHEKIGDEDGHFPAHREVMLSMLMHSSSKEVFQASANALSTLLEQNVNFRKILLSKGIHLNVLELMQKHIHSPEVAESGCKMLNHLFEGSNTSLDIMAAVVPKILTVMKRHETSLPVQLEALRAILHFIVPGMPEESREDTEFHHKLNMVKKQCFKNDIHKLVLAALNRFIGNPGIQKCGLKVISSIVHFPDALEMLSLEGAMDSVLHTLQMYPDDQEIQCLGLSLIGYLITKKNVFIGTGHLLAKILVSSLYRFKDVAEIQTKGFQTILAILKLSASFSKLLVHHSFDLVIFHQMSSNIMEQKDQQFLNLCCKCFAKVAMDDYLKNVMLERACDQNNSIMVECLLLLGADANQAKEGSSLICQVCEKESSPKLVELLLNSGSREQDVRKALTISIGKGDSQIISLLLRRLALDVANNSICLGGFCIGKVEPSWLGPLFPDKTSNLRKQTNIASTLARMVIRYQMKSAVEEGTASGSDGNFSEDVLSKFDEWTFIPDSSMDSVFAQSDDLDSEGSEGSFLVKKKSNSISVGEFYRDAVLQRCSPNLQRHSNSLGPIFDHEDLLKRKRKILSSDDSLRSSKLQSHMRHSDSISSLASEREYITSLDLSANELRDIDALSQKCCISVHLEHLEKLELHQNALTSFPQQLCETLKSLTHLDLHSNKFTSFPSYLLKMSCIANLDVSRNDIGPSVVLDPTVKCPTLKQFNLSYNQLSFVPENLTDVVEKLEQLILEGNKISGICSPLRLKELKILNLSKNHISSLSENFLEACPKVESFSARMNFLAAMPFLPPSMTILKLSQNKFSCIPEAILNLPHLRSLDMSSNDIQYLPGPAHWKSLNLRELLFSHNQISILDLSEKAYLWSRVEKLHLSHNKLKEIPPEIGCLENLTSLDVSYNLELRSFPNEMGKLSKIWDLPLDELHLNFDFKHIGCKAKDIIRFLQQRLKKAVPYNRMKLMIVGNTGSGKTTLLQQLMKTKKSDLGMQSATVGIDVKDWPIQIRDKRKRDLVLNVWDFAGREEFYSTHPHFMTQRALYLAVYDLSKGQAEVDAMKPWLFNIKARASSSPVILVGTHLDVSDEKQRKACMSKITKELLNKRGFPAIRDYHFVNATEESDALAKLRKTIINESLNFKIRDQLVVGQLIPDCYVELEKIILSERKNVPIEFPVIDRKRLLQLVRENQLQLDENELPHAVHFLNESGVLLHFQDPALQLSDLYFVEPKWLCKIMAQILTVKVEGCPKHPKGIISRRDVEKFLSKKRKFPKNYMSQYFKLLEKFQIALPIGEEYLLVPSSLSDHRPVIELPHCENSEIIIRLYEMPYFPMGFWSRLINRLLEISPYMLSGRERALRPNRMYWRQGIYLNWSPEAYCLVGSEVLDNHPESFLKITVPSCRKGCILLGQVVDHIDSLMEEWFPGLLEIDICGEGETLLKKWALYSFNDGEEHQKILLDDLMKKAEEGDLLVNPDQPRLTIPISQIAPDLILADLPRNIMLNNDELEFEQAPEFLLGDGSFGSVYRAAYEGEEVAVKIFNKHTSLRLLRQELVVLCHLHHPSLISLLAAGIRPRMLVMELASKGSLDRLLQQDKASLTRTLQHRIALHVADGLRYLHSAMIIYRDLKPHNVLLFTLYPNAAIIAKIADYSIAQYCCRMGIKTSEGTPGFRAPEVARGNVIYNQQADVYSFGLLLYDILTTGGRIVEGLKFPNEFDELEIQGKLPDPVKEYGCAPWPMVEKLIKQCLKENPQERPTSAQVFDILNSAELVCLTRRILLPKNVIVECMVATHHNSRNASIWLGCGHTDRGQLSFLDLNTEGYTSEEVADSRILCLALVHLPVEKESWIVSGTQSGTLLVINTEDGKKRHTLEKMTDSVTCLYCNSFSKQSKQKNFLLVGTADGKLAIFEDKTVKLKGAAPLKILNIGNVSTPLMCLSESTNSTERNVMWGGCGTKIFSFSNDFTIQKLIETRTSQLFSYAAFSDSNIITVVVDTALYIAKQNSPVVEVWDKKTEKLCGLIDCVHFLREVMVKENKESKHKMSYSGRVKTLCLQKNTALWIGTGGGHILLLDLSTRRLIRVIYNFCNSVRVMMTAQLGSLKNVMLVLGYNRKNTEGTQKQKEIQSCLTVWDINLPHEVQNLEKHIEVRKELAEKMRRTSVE", "test": "Filter-binding kinase assay, G2019S activity on PEPrx3", "assay_type": "biochemical", "outline": "(§1)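 Recombinant LRRK2 G2019S (0.8 μg) with 5 μg synthetic peptide substrate, 10 μCi [γ32P]ATP and 1X kinase buffer in 40 μL, incubated at 30°C for 20 min. 10 μL of reaction spotted onto P81 phosphocellulose disks, washed twice in 75 mmol/L phosphoric acid, then counted by liquid scintillation. Reported as mean CPM ± SEM (n = 4) of phosphorylated peptide.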"}, "LRRK2-G2019S [2]": {"biological_target": "T1, LRRK2-G2019S", "test": "Filter-binding kinase assay, G2019S activity on LRRKtide", "assay_type": "biochemical", "outline": "as §1"}, "LRRK2-G2019S [3]": {"biological_target": "T1, LRRK2-G2019S", "test": "Radiometric kinase assay, LRRK2-G2019S activity on MBP", "assay_type": "biochemical", "conditions": "for reduction of p-MBP: G2019S on MBP, 2 μmol/L antioxidant, relative to vehicle control; for inhibition of p-MBP (in words): screen of 84 antioxidants, 2 μmol/L"}, "dopaminergic neurons": {"test_system": "dopaminergic neurons", "conditions": "mouse; cited from earlier work"}, "[4]": {"test_system": "ddc‐GAL4‐hLRRK2 G2019S flies", "test": "Oxidative state assays", "assay_type": "in vivo, Drosophila", "conditions": "10 μmol/L in food, relative fluorescence, control 31,756 ± 4142"}, "[5]": {"test_system": "LRRK2 G2019S‐expressing transgenic flies", "test": "Number of TH+ DA neurons in G2019S fly brains", "assay_type": "in vivo, Drosophila", "conditions": "10 μmol/L in diet; for increase in number of neurons in PPM3: 60 days posteclosion", "outline": "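G2019S transgenic flies (ddc-GAL4 driver) fed cornmeal food containing test compound at 10 μmol/L (DMSO) or plain food, at 25°C. Whole-mount adult brains dissected 60 days after eclosion and immunostained with rabbit anti-TH (1:200). DA neurons scored per cluster, including PPM3, by confocal microscopy. Given as mean count per cluster (n = 4; cohort of 20).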"}, "[6]": {"conditions": "cited from earlier work"}, "[7]": {"test_system": "LRRK2 G2019S‐expressing transgenic flies", "test": "Climbing assay", "assay_type": "in vivo, Drosophila", "conditions": "10 μmol/L in diet"}, "[8]": {"test_system": "LRRK2 G2019S‐expressing transgenic flies", "test": "Lifespan / survival of G2019S flies", "assay_type": "in vivo, Drosophila", "conditions": "nonsignificant", "outline": "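ddc-GAL4-hLRRK2 G2019S flies raised at 25°C on cornmeal food, replaced every 2 days, either plain or with test compound in DMSO added at 10 μmol/L. Read-out is the percentage of surviving flies; n = 4 cohorts of 60.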"}, "LRRK2-WT": {"biological_target": "LRRK2-WT (Homo sapiens, UniProt Q5S007)", "sequence (Q5S007 whole entry)": "as the sequence (Q5S007 whole entry G2019S) above, with S2019G counted along it", "test": "Radiometric kinase assay, LRRK2-WT activity on MBP", "assay_type": "biochemical", "conditions": "IC50 against LRRK2-WT, MBP substrate"}}, "note": "pIC50: −log10 of the molar value."}
{"smiles": "O=c1cc(-c2ccccc2)oc2cc(O)c(O)c(O)c12", "note": "[Baicalein]", "values": [{"measurement": "kinase activity toward PEPrx3 (in words)", "setting": "LRRK2-G2019S [1]", "value": "most significantly reduced"}, {"measurement": "kinase activity toward LRRKtide (in words)", "setting": "LRRK2-G2019S [2]", "value": "most significantly reduced"}]}
{"smiles": "COc1cc(/C=C/C(=O)CC(=O)/C=C/c2ccc(O)c(OC)c2)ccc1O", "note": "[Curcumin]", "values": [{"measurement": "reduction of p-MBP", "setting": "LRRK2-G2019S [3]", "value": "~ 90%"}]}
{"smiles": "O=c1ccc2cc(O)c(O)cc2o1", "note": "[Esculetin]", "values": [{"measurement": "protection of dopaminergic neurons against MPP+", "setting": "dopaminergic neurons", "value": "protect dopaminergic neurons against MPP+"}, {"measurement": "level of H2O2 in brain lysates", "setting": "[4]", "value": "20,220 ± 1909"}, {"measurement": "kinase activity toward PEPrx3 (in words)", "setting": "LRRK2-G2019S [1]", "value": "most significantly reduced"}, {"measurement": "increase in number of neurons in PPM3", "setting": "[5]", "value": "up to 55%"}, {"measurement": "crossing of the blood–brain barrier", "setting": "[6]", "value": "readily cross the blood–brain barrier"}, {"measurement": "kinase activity toward LRRKtide (in words)", "setting": "LRRK2-G2019S [2]", "value": "most significantly reduced"}]}
{"smiles": "N[C@@H](CCC(=O)N[C@@H](CS)C(=O)NCC(=O)O)C(=O)O", "note": "[Glutathione]", "values": [{"measurement": "inhibition of p-MBP (in words)", "setting": "LRRK2-G2019S [3]", "value": "Weak or noninhibitory"}]}
{"smiles": "Cc1cc2c(C(C)C)c(O)c(O)c(C=O)c2c(O)c1-c1c(C)cc2c(C(C)C)c(O)c(O)c(C=O)c2c1O", "note": "[Gossypol]", "values": [{"measurement": "kinase activity toward PEPrx3 (in words)", "setting": "LRRK2-G2019S [1]", "value": "most significantly reduced"}, {"measurement": "kinase activity toward LRRKtide (in words)", "setting": "LRRK2-G2019S [2]", "value": "most significantly reduced"}]}
{"smiles": "Oc1cc(O)cc(/C=C/c2ccc(O)c(O)c2)c1", "note": "[Piceatannol]", "values": [{"measurement": "level of H2O2 in brain lysates", "setting": "[4]", "value": "20,061 ± 2910"}, {"measurement": "kinase activity toward PEPrx3 (in words)", "setting": "LRRK2-G2019S [1]", "value": "most significantly reduced"}, {"measurement": "increase in number of neurons in PPM3", "setting": "[5]", "value": "up to 55%"}, {"measurement": "increase in climbing scores", "setting": "[7]", "value": "up to 22%"}, {"measurement": "kinase activity toward LRRKtide (in words)", "setting": "LRRK2-G2019S [2]", "value": "most significantly reduced"}]}
{"smiles": "CC(C)(Sc1cc(C(C)(C)C)c(O)c(C(C)(C)C)c1)Sc1cc(C(C)(C)C)c(O)c(C(C)(C)C)c1", "note": "[Probucol]", "values": [{"measurement": "viability of TH+ neurons (in words)", "setting": "[5]", "value": "did not improve"}, {"measurement": "decrease in lifespan", "setting": "[8]", "value": 11, "unit": "%"}, {"measurement": "inhibition of p-MBP (in words)", "setting": "LRRK2-G2019S [3]", "value": "Weak or noninhibitory"}]}
{"smiles": "O=C(/C=C/c1ccc(O)c(O)c1)O[C@H](Cc1ccc(O)c(O)c1)C(=O)O", "note": "[Rosmarinic acid]", "values": [{"measurement": "kinase activity toward PEPrx3 (in words)", "setting": "LRRK2-G2019S [1]", "value": "most significantly reduced"}, {"measurement": "kinase activity toward LRRKtide (in words)", "setting": "LRRK2-G2019S [2]", "value": "most significantly reduced"}]}
{"smiles": "CN[C@@H]1C[C@H]2O[C@@](C)([C@@H]1OC)n1c3ccccc3c3c4c(c5c6ccccc6n2c5c31)C(=O)NC4", "note": "[Staurosporine]", "values": [{"measurement": "LRRK2 kinase activity (in words)", "setting": "LRRK2-G2019S [3]; 10^−3 and 10^−1 μmol/L staurosporine, Fig. 1C", "value": "reduced kinase activity"}]}
{"smiles": "CC1=CC(=O)C(C(C)C)=CC1=O", "note": "[Thymoquinone]", "values": [{"measurement": "protection of dopaminergic neurons against MPP+", "setting": "dopaminergic neurons", "value": "protect dopaminergic neurons against MPP+"}, {"measurement": "level of H2O2 in brain lysates", "setting": "[4]", "value": "18,445 ± 1229"}, {"measurement": "kinase activity toward PEPrx3 (in words)", "setting": "LRRK2-G2019S [1]", "value": "most significantly reduced"}, {"measurement": "pIC50", "setting": "LRRK2-WT", "value": 6.17}, {"measurement": "increase in number of neurons in PPM3", "setting": "[5]", "value": "up to 55%"}, {"measurement": "crossing of the blood–brain barrier", "setting": "[6]", "value": "readily cross the blood–brain barrier"}, {"measurement": "pIC50", "setting": "LRRK2-G2019S [3]; IC50 against LRRK2-G2019S, MBP substrate", "value": 6.90}, {"measurement": "increase in climbing scores", "setting": "[7]", "value": "≤ 17", "unit": "%"}, {"measurement": "kinase activity toward LRRKtide (in words)", "setting": "LRRK2-G2019S [2]", "value": "most significantly reduced"}]}
{"smiles": "CCCCCCCCOC(=O)/C=C/c1ccc(O)c(O)c1", "note": "[n-Octyl caffeate]", "values": [{"measurement": "reduction of p-MBP", "setting": "LRRK2-G2019S [3]", "value": "~ 90%"}]}
{"smiles": "CC1=C(/C=C/C(C)=C/C=C/C(C)=C/C=C/C=C(C)/C=C/C=C(C)/C=C/C2=C(C)CCCC2(C)C)C(C)(C)CCC1", "note": "[β-carotene]", "values": [{"measurement": "inhibition of p-MBP (in words)", "setting": "LRRK2-G2019S [3]", "value": "Weak or noninhibitory"}]}
{"smiles": "Cc1c(O)cc2c(c1C)O[C@](C)(CCC[C@H](C)CCC[C@H](C)CCCC(C)C)CC2", "note": "[γ‐Tocopherol]", "values": [{"measurement": "reduction of p-MBP", "setting": "LRRK2-G2019S [3]", "value": "~ 90%"}]}
